Measured values as given in ChEMBL document CHEMBL4138179, “Design, synthesis and cytotoxic activity of N-Modified oleanolic saponins bearing A glucosamine” (Eur J Med Chem, 2018).

Experiments:
HL-60 = experiment: Cytotoxicity against human HL60 cells assessed as cell growth inhibition after 48 hrs by MTT assay; assay type: functional, cell-based; conditions: HL-60, 48 h
Outline: (§1)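 Cells from ATCC; HL-60 grown in IMDM, PC-3 in RPMI 1640, HT29 in DMEM, each with 10% FBS and penicillin/streptomycin, 37 °C, 5% CO2. Cells incubated without or with compound at the indicated concentrations and times. Mitochondrial MTT reduction read at 570 nm on a plate reader. IC50 given as mean ± SD of at least three independent experiments.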

HT-29 = experiment: Cytotoxicity against human HT-29 cells assessed as cell growth inhibition after 48 hrs by MTT assay; assay type: functional, cell-based; conditions: HT-29, 48 h; outline: as §1
PC-3 = experiment: Cytotoxicity against human PC3 cells assessed as cell growth inhibition after 48 hrs by MTT assay; assay type: functional, cell-based; conditions: PC-3, 48 h; outline: as §1
[1] = Drug uptake in human HL60 cell membrane at 15 uM for 15 hrs by DBCO-488-based fluorescence confocal microscopy; assay type: ADME, cell membranes; conditions: hl-60, 15 h
Outline: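 HL-60 cells treated with azido-bearing compound (15 μM, 15 h); DMSO-diluted control. Cells fixed in 99% alcohol, permeabilized with 0.1% Triton X-100 in PBS for 15 min, then washed. Copper-free labeling with DBCO-488 (2 μM) plus 0.5 mg/mL BSA in PBS for 6 h. RedDot2 nuclear and CellBrite Blue membrane counterstains; imaged by confocal fluorescence microscopy.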

Compound | IC50 (HL-60) [µM] | IC50 (HT-29) [µM] | IC50 (PC-3) [µM] | Drug uptake [1]
CCCCCCCCCCCCCC(=O)N[C@H]1[C@H](O[C@H]2CC[C@]3(C)[C@H]4CC=C5[C@@H]6CC(C)(C)CC[C@]6(C(=O)O)CC[C@@]5(C)[C@]4(C)CC[C@H]3C2(C)C)O[C@H](CO)[C@@H](O)[C@@H]1O | 10.7 | > 30 | > 30 | –
CC(=O)N[C@H]1[C@H](O[C@H]2CC[C@]3(C)[C@H]4CC=C5[C@@H]6CC(C)(C)CC[C@]6(C(=O)O)CC[C@@]5(C)[C@]4(C)CC[C@H]3C2(C)C)O[C@H](CO)[C@H](O)[C@@H]1O | 11.6 | 23.3 | 23.4 | –
CCCCCCCCCCCC(=O)N[C@H]1[C@H](O[C@H]2CC[C@]3(C)[C@H]4CC=C5[C@@H]6CC(C)(C)CC[C@]6(C(=O)O)CC[C@@]5(C)[C@]4(C)CC[C@H]3C2(C)C)O[C@H](CO)[C@@H](O)[C@@H]1O | 1.57 | > 30 | 21.4 | –
COC(=O)N[C@H]1[C@H](O[C@H]2CC[C@]3(C)[C@H]4CC=C5[C@@H]6CC(C)(C)CC[C@]6(C(=O)O)CC[C@@]5(C)[C@]4(C)CC[C@H]3C2(C)C)O[C@H](CO)[C@@H](O)[C@@H]1O | 11.4 | > 30 | > 30 | –
CC[C@]1(O)C[C@H]2CN(CCc3c([nH]c4ccccc34)[C@@](C(=O)OC)(c3cc4c(cc3OC)N(C=O)[C@H]3[C@@](O)(C(=O)OC)[C@H](OC(C)=O)[C@]5(CC)C=CCN6CC[C@]43[C@@H]65)C2)C1 [VINCRISTINE] | 0.0018 | – | > 0.025 | –
CCC(=O)N[C@H]1[C@H](O[C@H]2CC[C@]3(C)[C@H]4CC=C5[C@@H]6CC(C)(C)CC[C@]6(C(=O)O)CC[C@@]5(C)[C@]4(C)CC[C@H]3C2(C)C)O[C@H](CO)[C@@H](O)[C@@H]1O | 6.83 | 16.4 | 11.9 | –
CCCCCCCCOC(=O)N[C@H]1[C@H](O[C@H]2CC[C@]3(C)[C@H]4CC=C5[C@@H]6CC(C)(C)CC[C@]6(C(=O)O)CC[C@@]5(C)[C@]4(C)CC[C@H]3C2(C)C)O[C@H](CO)[C@@H](O)[C@@H]1O | 1.42 | 20.3 | 15.4 | –
CC1(C)CC[C@]2(C(=O)O)CC[C@]3(C)C(=CC[C@@H]4[C@@]5(C)CC[C@H](O)C(C)(C)[C@@H]5CC[C@]43C)[C@@H]2C1 [OLEANOLIC_ACID] | > 30 | > 30 | > 30 | –
CCCC(=O)N[C@H]1[C@H](O[C@H]2CC[C@]3(C)[C@H]4CC=C5[C@@H]6CC(C)(C)CC[C@]6(C(=O)O)CC[C@@]5(C)[C@]4(C)CC[C@H]3C2(C)C)O[C@H](CO)[C@@H](O)[C@@H]1O | 2.48 | > 30 | > 30 | –
CCCCOC(=O)N[C@H]1[C@H](O[C@H]2CC[C@]3(C)[C@H]4CC=C5[C@@H]6CC(C)(C)CC[C@]6(C(=O)O)CC[C@@]5(C)[C@]4(C)CC[C@H]3C2(C)C)O[C@H](CO)[C@@H](O)[C@@H]1O | 2.23 | 18.1 | 15 | –
CC1(C)CC[C@]2(C(=O)O)CC[C@]3(C)C(=CC[C@@H]4[C@@]5(C)CC[C@H](O[C@@H]6O[C@H](CO)[C@@H](O)[C@H](O)[C@H]6N)C(C)(C)[C@@H]5CC[C@]43C)[C@@H]2C1 | 2.65 | > 30 | 25 | –
CCCCCCCCCC(=O)N[C@H]1[C@H](O[C@H]2CC[C@]3(C)[C@H]4CC=C5[C@@H]6CC(C)(C)CC[C@]6(C(=O)O)CC[C@@]5(C)[C@]4(C)CC[C@H]3C2(C)C)O[C@H](CO)[C@@H](O)[C@@H]1O | 1.4 | > 30 | > 30 | –
CCCCCCCCCOC(=O)N[C@H]1[C@H](O[C@H]2CC[C@]3(C)[C@H]4CC=C5[C@@H]6CC(C)(C)CC[C@]6(C(=O)O)CC[C@@]5(C)[C@]4(C)CC[C@H]3C2(C)C)O[C@H](CO)[C@@H](O)[C@@H]1O | 1.23 | 22 | 16.1 | –
CCCCCCCCNC(=O)N[C@H]1[C@H](O[C@H]2CC[C@]3(C)[C@H]4CC=C5[C@@H]6CC(C)(C)CC[C@]6(C(=O)O)CC[C@@]5(C)[C@]4(C)CC[C@H]3C2(C)C)O[C@H](CO)[C@@H](O)[C@@H]1O | 2.14 | > 30 | > 30 | –
CCCCCCCCCCCCCCCCCC(=O)N[C@H]1[C@H](O[C@H]2CC[C@]3(C)[C@H]4CC=C5[C@@H]6CC(C)(C)CC[C@]6(C(=O)O)CC[C@@]5(C)[C@]4(C)CC[C@H]3C2(C)C)O[C@H](CO)[C@@H](O)[C@@H]1O | > 30 | > 30 | > 30 | –
CCCCCC(=O)N[C@H]1[C@H](O[C@H]2CC[C@]3(C)[C@H]4CC=C5[C@@H]6CC(C)(C)CC[C@]6(C(=O)O)CC[C@@]5(C)[C@]4(C)CC[C@H]3C2(C)C)O[C@H](CO)[C@@H](O)[C@@H]1O | 5.82 | > 30 | > 30 | –
O=c1[nH]cc(F)c(=O)[nH]1 [FLUOROURACIL] | > 30 | 8.3 | > 30 | –
CCCCC(=O)N[C@H]1[C@H](O[C@H]2CC[C@]3(C)[C@H]4CC=C5[C@@H]6CC(C)(C)CC[C@]6(C(=O)O)CC[C@@]5(C)[C@]4(C)CC[C@H]3C2(C)C)O[C@H](CO)[C@@H](O)[C@@H]1O | 10.6 | 21.7 | 24 | –
CC1(C)CC[C@]2(C(=O)O)CC[C@]3(C)C(=CC[C@@H]4[C@@]5(C)CC[C@H](O[C@@H]6O[C@H](CO)[C@@H](O)[C@H](O)[C@H]6NC(=O)CN=[N+]=[N-])C(C)(C)[C@@H]5CC[C@]43C)[C@@H]2C1 | 9.13 | 23.1 | 22.4 | Active
CCCCCCC(=O)N[C@H]1[C@H](O[C@H]2CC[C@]3(C)[C@H]4CC=C5[C@@H]6CC(C)(C)CC[C@]6(C(=O)O)CC[C@@]5(C)[C@]4(C)CC[C@H]3C2(C)C)O[C@H](CO)[C@H](O)[C@@H]1O | 2.69 | > 30 | > 30 | –
CCCOC(=O)N[C@H]1[C@H](O[C@H]2CC[C@]3(C)[C@H]4CC=C5[C@@H]6CC(C)(C)CC[C@]6(C(=O)O)CC[C@@]5(C)[C@]4(C)CC[C@H]3C2(C)C)O[C@H](CO)[C@@H](O)[C@@H]1O | 21.5 | > 30 | > 30 | –
C#CCCC(=O)N[C@H]1[C@H](O[C@H]2CC[C@]3(C)[C@H]4CC=C5[C@@H]6CC(C)(C)CC[C@]6(C(=O)O)CC[C@@]5(C)[C@]4(C)CC[C@H]3C2(C)C)O[C@H](CO)[C@@H](O)[C@@H]1O | 10.6 | > 30 | > 30 | Active
CC(=O)N[C@H]1[C@H](O[C@H]2CC[C@]3(C)[C@H]4CC=C5[C@@H]6CC(C)(C)CC[C@]6(C(=O)O)CC[C@@]5(C)[C@]4(C)CC[C@H]3C2(C)C)O[C@H](CO)[C@@H](O)[C@@H]1O | 10.3 | > 30 | > 30 | –
CCCCCCOC(=O)N[C@H]1[C@H](O[C@H]2CC[C@]3(C)[C@H]4CC=C5[C@@H]6CC(C)(C)CC[C@]6(C(=O)O)CC[C@@]5(C)[C@]4(C)CC[C@H]3C2(C)C)O[C@H](CO)[C@@H](O)[C@@H]1O | 1.44 | 21.4 | 13.9 | –
CCCCCOC(=O)N[C@H]1[C@H](O[C@H]2CC[C@]3(C)[C@H]4CC=C5[C@@H]6CC(C)(C)CC[C@]6(C(=O)O)CC[C@@]5(C)[C@]4(C)CC[C@H]3C2(C)C)O[C@H](CO)[C@@H](O)[C@@H]1O | 1.46 | > 30 | > 30 | –
CCCCCCCCC(=O)N[C@H]1[C@H](O[C@H]2CC[C@]3(C)[C@H]4CC=C5[C@@H]6CC(C)(C)CC[C@]6(C(=O)O)CC[C@@]5(C)[C@]4(C)CC[C@H]3C2(C)C)O[C@H](CO)[C@@H](O)[C@@H]1O | 1.46 | 22.8 | 14.7 | –
CCCCCCCOC(=O)N[C@H]1[C@H](O[C@H]2CC[C@]3(C)[C@H]4CC=C5[C@@H]6CC(C)(C)CC[C@]6(C(=O)O)CC[C@@]5(C)[C@]4(C)CC[C@H]3C2(C)C)O[C@H](CO)[C@@H](O)[C@@H]1O | 0.76 | 21.7 | 15.4 | –
CCOC(=O)N[C@H]1[C@H](O[C@H]2CC[C@]3(C)[C@H]4CC=C5[C@@H]6CC(C)(C)CC[C@]6(C(=O)O)CC[C@@]5(C)[C@]4(C)CC[C@H]3C2(C)C)O[C@H](CO)[C@@H](O)[C@@H]1O | 12.5 | > 30 | > 30 | –
CCCCCCCCCCCCCCCC(=O)N[C@H]1[C@H](O[C@H]2CC[C@]3(C)[C@H]4CC=C5[C@@H]6CC(C)(C)CC[C@]6(C(=O)O)CC[C@@]5(C)[C@]4(C)CC[C@H]3C2(C)C)O[C@H](CO)[C@@H](O)[C@@H]1O | > 30 | > 30 | > 30 | –
CCCCCCCC(=O)N[C@H]1[C@H](O[C@H]2CC[C@]3(C)[C@H]4CC=C5[C@@H]6CC(C)(C)CC[C@]6(C(=O)O)CC[C@@]5(C)[C@]4(C)CC[C@H]3C2(C)C)O[C@H](CO)[C@@H](O)[C@@H]1O | 1.68 | 21.9 | 19.4 | –
